Results from ChEMBL document CHEMBL4049390, “Combination of amino acid/dipeptide with ligustrazine-betulinic acid as antitumor agents” (Eur J Med Chem, 2017).
Activity calls are given as the source filed them. No cut-off for these calls is given here.

How the values were obtained:
HepG2 [1] = assay: Antiproliferative activity against human HepG2 cells after 72 hrs by MTT assay; format: functional, cell-based; details: HepG2, 72 h
Procedure, shortened: (§1)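 MTT assay. Log-phase cells were seeded at 3×10^3 cells/well and left overnight, then exposed to serial dilutions of compound (DMSO solutions) for 72 h in RPMI 1640 with 10% heat-inactivated FBS at 37 °C, 5% CO2. MTT (5 mg/mL, 20 µL) was added for 4 h at 37 °C and the formazan dissolved in DMSO. A490 was read. % inhibition = (1 − sample OD/control OD)×100; IC50 is the 50% growth-inhibition concentration. Triplicates, n = 3 independent experiments.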

HT-29 [2] = assay: Antiproliferative activity against human HT-29 cells after 72 hrs by MTT assay; format: functional, cell-based; details: HT-29, 72 h; procedure, shortened: as §1
HeLa [3] = assay: Antiproliferative activity against human HeLa cells after 72 hrs by MTT assay; format: functional, cell-based; procedure, shortened: as §1
A549 [4] = assay: Antiproliferative activity against human A549 cells after 72 hrs by MTT assay; format: functional, cell-based; details: A549, 72 h; procedure, shortened: as §1
MDCK = assay: Antiproliferative activity against MDCK cells after 72 hrs by MTT assay; format: cell-based; details: Canis lupus familiaris; procedure, shortened: as §1
HepG2 [5] = assay: Potency index, ratio of cisplatin IC50 to compound IC50 for human HepG2 cells; format: functional
Procedure, shortened: (§2)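 Ratios were calculated from MTT IC50 values (72 h exposure, A490 read-out, n = 3). Potency index = cisplatin IC50 / compound IC50. Therapeutic index = MDCK IC50 / tumour-line IC50.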

HT-29 [6] = assay: Potency index, ratio of cisplatin IC50 to compound IC50 for human HT-29 cells; format: functional; procedure, shortened: as §2
HeLa [7] = assay: Potency index, ratio of cisplatin IC50 to compound IC50 for human HeLa cells; format: functional; procedure, shortened: as §2
BGC-823 = assay: Potency index, ratio of cisplatin IC50 to compound IC50 for human BGC823 cells; format: functional; procedure, shortened: as §2
A549 [8] = assay: Potency index, ratio of cisplatin IC50 to compound IC50 for human A549 cells; format: functional; procedure, shortened: as §2
HepG2 [9] = assay: Induction of apoptosis in human HepG2 cells assessed as chromatin margination at 1.5 uM after 72 hrs by Giemsa staining based fluorescent microscopic method; format: functional, cell-based
Procedure, shortened: (§3)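 HepG2 cells were seeded at 4×10^3 cells/well in 6-well plates overnight, then treated at 1.5, 3 or 6 µM for 72 h. Cells were washed in PBS, fixed in cold methanol, stained with 6% Giemsa for 5 min, rinsed with water and dried. Morphology was examined microscopically at 200×, with apoptotic cells marked in representative fields.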

HepG2 [10] = assay: Induction of apoptosis in human HepG2 cells assessed as nuclear fragmentation at 1.5 to 6 uM after 72 hrs by Giemsa staining based fluorescent microscopic method; format: functional, cell-based; procedure, shortened: as §3
HepG2 [11] = assay: Induction of apoptosis in human HepG2 cells assessed as nuclear condensation at 6 uM after 72 hrs by Giemsa staining based fluorescent microscopic method; format: functional, cell-based; procedure, shortened: as §3
HepG2 [12] = assay: Induction of apoptosis in human HepG2 cells assessed as nuclear condensation after 72 hrs by DAPI staining based fluorescent microscopic method; format: functional, cell-based
Procedure, shortened: (§4)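 HepG2 cells were plated at 4×10^3 cells/well in six-well plates and grown 12 h, then treated at 1.5, 3 or 6 µM for 72 h. Cells were washed in PBS, fixed in 4% paraformaldehyde and stained with 1 mg/mL DAPI for 1 min in the dark. Nuclei were viewed by fluorescence microscopy at 200×.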

HepG2 [13] = assay: Induction of apoptosis in human HepG2 cells assessed as nuclear fragmentation after 72 hrs by DAPI staining based fluorescent microscopic method; format: functional, cell-based; procedure, shortened: as §4
HepG2 [14] = assay: Induction of apoptosis in human HepG2 cells assessed as formation of apoptotic bodies after 72 hrs by DAPI staining based fluorescent microscopic method; format: functional, cell-based; procedure, shortened: as §4
HepG2 [15] = assay: Induction of apoptosis in human HepG2 cells assessed as early apoptotic cells at 2 uM after 72 hrs by Annexin-V-FITC/propidium iodide staining based flow cytometry (reference value: 3.7%); format: functional
HepG2 [16] = assay: Induction of apoptosis in human HepG2 cells assessed as necrotic cells at 2 uM after 72 hrs by Annexin-V-FITC/propidium iodide staining based flow cytometry (reference value: 0.5%); format: functional
HepG2 [17] = assay: Induction of apoptosis in human HepG2 cells assessed as viable cells at 3 uM after 72 hrs by Annexin-V-FITC/propidium iodide staining based flow cytometry (reference value: 93.2%); format: functional; details: HepG2, 72 h, read-out: Activity
HepG2 [18] = assay: Induction of apoptosis in human HepG2 cells assessed as early apoptotic cells at 3 uM after 72 hrs by Annexin-V-FITC/propidium iodide staining based flow cytometry (reference value: 3.7%); format: functional
HepG2 [19] = assay: Induction of apoptosis in human HepG2 cells assessed as viable cells at 4 uM after 72 hrs by Annexin-V-FITC/propidium iodide staining based flow cytometry (reference value: 93.2%); format: functional; details: HepG2, 72 h, read-out: Activity
HepG2 [20] = assay: Induction of apoptosis in human HepG2 cells assessed as late apoptotic cells at 4 uM after 72 hrs by Annexin-V-FITC/propidium iodide staining based flow cytometry (reference value: 2.6%); format: functional
HepG2 [21] = assay: Induction of apoptosis in human HepG2 cells assessed as necrotic cells at 4 uM after 72 hrs by Annexin-V-FITC/propidium iodide staining based flow cytometry (reference value: 0.5%); format: functional
HepG2 [22] = assay: Induction of apoptosis in human HepG2 cells assessed as disruption of mitochondrial membrane potential by measuring mean fluorescence intensity at 2 uM after 72 hrs by Rh123 staining based flow cytometry (reference value: 26410); format: functional
HepG2 [23] = assay: Induction of apoptosis in human HepG2 cells assessed as disruption of mitochondrial membrane potential by measuring mean fluorescence intensity at 3 uM after 72 hrs by Rh123 staining based flow cytometry (reference value: 26410); format: functional
HepG2 [24] = assay: Induction of apoptosis in human HepG2 cells assessed as increase in intracellular calcium level by measuring mean fluorescence intensity after 72 hrs by Fluo-3AM dye based flow cytometry; format: functional, cell-based
Procedure, shortened: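 Intracellular Ca2+: HepG2 cells (1×10^5/well, 6-well) were grown 24 h, then treated at 2, 3 or 4 µM for 72 h. Cells were harvested, washed in cold PBS and resuspended in HBSS with 10 µM Fluo-3AM for 30 min at 37 °C in the dark. Flow cytometry used 488 nm excitation; the read-out is mean fluorescence intensity.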

HepG2 [25] = assay: Induction of apoptosis in human HepG2 cells assessed as increase in intracellular calcium level by measuring mean fluorescence intensity at 2 uM after 72 hrs by Fluo-3AM dye based flow cytometry (reference value: 1992); format: functional
Procedure, shortened: (§5)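 HepG2 cells at 1×10^5 cells/well were grown 24 h, then treated with compound for 72 h. Cells were harvested, washed in cold PBS and resuspended in HBSS containing 10 µM Fluo-3 AM for 30 min at 37 °C in the dark. Flow cytometry used 488 nm excitation; the read-out was mean fluorescence intensity against an untreated control.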

HepG2 [26] = assay: Induction of apoptosis in human HepG2 cells assessed as increase in intracellular calcium level by measuring mean fluorescence intensity at 3 uM after 72 hrs by Fluo-3AM dye based flow cytometry (reference value: 1992); format: functional; procedure, shortened: as §5
HepG2 [27] = assay: Induction of apoptosis in human HepG2 cells assessed as increase in intracellular calcium level by measuring mean fluorescence intensity at 4 uM after 72 hrs by Fluo-3AM dye based flow cytometry (reference value: 1992); format: functional; procedure, shortened: as §5

C=C(C)[C@@H]1CC[C@]2(C(=O)OCc3nc(C)c(C)nc3C)CC[C@]3(C)[C@H](CC[C@@H]4[C@@]5(C)CC[C@H](OC(=O)[C@H](C)NC(=O)CNC)C(C)(C)[C@@H]5CC[C@]43C)[C@@H]12
IC50 (HepG2 [1]): 3.09 µM | IC50 (HT-29 [2]): 1.7 µM | IC50 (HeLa [3]): 1.74 µM | IC50 (A549 [4]): 3.25 µM | IC50 (MDCK): 10.8 µM | Ratio IC50 (HepG2 [5]): 2 | Ratio IC50 (HT-29 [6]): 2 | Ratio IC50 (HeLa [7]): 2 | Ratio IC50 (BGC-823): 2 | Ratio IC50 (A549 [8]): 2 | Activity (HepG2 [9]): Active | Activity (HepG2 [10]): Active | Activity (HepG2 [11]): Active | Activity (HepG2 [12]): Dose-dependent effect | Activity (HepG2 [13]): Dose-dependent effect | Activity (HepG2 [14]): Dose-dependent effect | Activity (HepG2 [15]): 6.1% | Activity (HepG2 [16]): 1.1% | viability at 3 µM (HepG2 [17]): 81% | Activity (HepG2 [18]): 11.3% | viability at 4 µM (HepG2 [19]): 62.2% | Activity (HepG2 [20]): 6.9% | Activity (HepG2 [21]): 1% | Flu intensity (HepG2 [22]): 6416 | Flu intensity (HepG2 [23]): 5411 | Activity (HepG2 [24]): Dose-dependent effect | Flu intensity (HepG2 [25]): 2743 | Flu intensity (HepG2 [26]): 3760 | Flu intensity (HepG2 [27]): 6353
